Laboratory results taken from ChEMBL document CHEMBL1135606, “Synthesis, stability, and antimalarial activity of new hydrolytically stable and water-soluble (+)-deoxoartelinic acid” (J Med Chem, 2002).
In brackets after ≈: the same amount, converted by molar mass.

Key:
Plasmodium falciparum [1] = assay: In vitro antimalarial activity against chloroquine-resistant Plasmodium falciparum K1; format: functional; details: read-out: ED50 (the source's name)
Method in brief: (§1)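 Asexual P. falciparum (3D7 or K1) in A+ erythrocytes, RPMI 1640, 5% hematocrit, 37 °C, 5% CO2. Synchronized ring stages at 1% parasitemia. Triplicate 3-fold dilutions from a final top concentration of 30 µg/mL. 24 h incubation, then [3H]-hypoxanthine (0.1 µCi/well) for a further 24 h. Incorporation read by scintillation counting; ED50 from curve fitting.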

Plasmodium falciparum [2] = assay: In vitro antimalarial activity against chloroquine-sensitive Plasmodium falciparum 3D7; format: functional; details: read-out: ED50 (the source's name); method in brief: as §1
[3] = Half life was reported; format: ADME
Method in brief: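 Simulated stomach acid stability: compound at 1 mg/mL in 0.01 N HCl, pH 2.0, sealed, 37 °C. Acetal-type compounds sampled at 0–1400 min; non-acetal-type at 2–14 days. Remaining drug quantified by reverse-phase C-18 HPLC (ammonium acetate/acetonitrile, internal standard). Half-life from pseudo-first-order disappearance.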

Mus musculus [4] = assay: Percent of infected erythrocytes in Blood schizonticidal activity against Plasmodium chabaudi in mice at a concentration of 10 mg/kg/day on day 5; format: functional
Method in brief: (§2)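 Female BALB/c mice (18–20 g, SPF), groups of five, infected iv on day 1 with 1 × 10^7 P. chabaudi ANKA-infected erythrocytes. Dosing ip began 2 h post-inoculation, once daily for 4 days, at 10 mg/kg/day in 10% DMSO/PBS. On day 5, Giemsa-stained smears; ≥1000 red cells counted; % infected erythrocytes per mouse, compared with controls.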

Mus musculus [5] = assay: Percent of infected erythrocytes in Blood schizonticidal activity against Plasmodium chabaudi in mice at a concentration of 10 mg/kg/day on day 1; format: functional; method in brief: as §2
Mus musculus [6] = assay: Percent of infected erythrocytes in Blood schizonticidal activity against Plasmodium chabaudi in mice at a concentration of 10 mg/kg/day on day 2; format: functional
Mus musculus [7] = assay: Percent of infected erythrocytes in Blood schizonticidal activity against Plasmodium chabaudi in mice at a concentration of 10 mg/kg/day on day 3; format: functional
Mus musculus [8] = assay: Percent of infected erythrocytes in Blood schizonticidal activity against Plasmodium chabaudi in mice at a concentration of 10 mg/kg/day on day 4; format: functional; method in brief: as §2
Mus musculus [9] = assay: In vivo antimalarial activity against Plasmodium chabaudi in mice (Mus musculus) and its survival was reported; format: functional
Mus musculus [10] = assay: In vivo antimalarial activity against Plasmodium chabaudi in mice (Mus musculus) and its survival rate reported; format: functional

Structure (SMILES) | EC50 (Plasmodium falciparum [1]) | EC50 (Plasmodium falciparum [2]) | half-life [3] | Infected erythrocytes (Mus musculus [4]) | Infected erythrocytes (Mus musculus [5]) | Infected erythrocytes (Mus musculus [6]) | Infected erythrocytes (Mus musculus [7]) | Infected erythrocytes (Mus musculus [8]) | Survival (Mus musculus [9]) | Survival rate (Mus musculus [10])
C[C@H]1[C@H](OC(=O)CCC(=O)O)O[C@@H]2O[C@@]3(C)CC[C@H]4[C@H](C)CC[C@@H]1[C@@]24OO3 [ARTESUNATE] | 0.6 ng/mL (≈ 1.56 nM) | 0.2 ng/mL (≈ 0.52 nM) |  |  |  |  |  |  |  | 
C[C@@H]1CC[C@H]2[C@@H](C)C(=O)O[C@@H]3O[C@@]4(C)CC[C@@H]1[C@]32OO4 [ARTEMISININ] | 0.7 ng/mL (≈ 2.48 nM) | 2.9 ng/mL (≈ 10.3 nM) |  |  |  |  |  |  |  | 
C[C@H]1[C@@H](CCc2ccc(C(=O)O)cc2)O[C@@H]2O[C@]3(C)CC[C@H]4[C@H](C)CC[C@@H]1[C@@]24OO3 | 0.6 ng/mL (≈ 1.44 nM) | 1.1 ng/mL (≈ 2.64 nM) | 259 h | 0.3% | 0.5% | 0.5% | 2.9% | 0.5% | 5 | 100%
CCCC[C@H]1O[C@@H]2O[C@]3(C)CC[C@H]4[C@H](C)CC[C@@H]([C@H]1C)[C@@]24OO3 |  |  | 187 h |  |  |  |  |  |  | 
C[C@@H]1[C@H](OCc2ccc(C(=O)O)cc2)O[C@@H]2O[C@@]3(C)CC[C@@H]4[C@@H](C)CC[C@@H]1[C@]24OO3 [ARTELINIC ACID] | 1.4 ng/mL (≈ 3.35 nM) | 4 ng/mL (≈ 9.56 nM) | 13.1 h |  |  |  |  |  |  | 
C[C@@H]1CC[C@H]2[C@@H](C)CO[C@@H]3O[C@]4(C)CC[C@@H]1[C@]32OO4 [DEOXOARTEMISININ] |  |  | 245 h |  |  |  |  |  |  | 
CCO[C@H]1O[C@@H]2O[C@@]3(C)CC[C@H]4[C@H](C)CC[C@@H]([C@H]1C)[C@@]24OO3 [ARTEMOTIL] | 0.9 ng/mL (≈ 2.88 nM) | 0.2 ng/mL (≈ 0.64 nM) | 11 h |  |  |  |  |  | 3 | 60%
CCN(CC)CCCC(C)Nc1ccnc2cc(Cl)ccc12 (stereo not drawn) [CHLOROQUINE] | 220 ng/mL (≈ 688 nM) | 8 ng/mL (≈ 25 nM) |  | 81.3% | 65% | 71.3% | 62.1% | 82.4% | 0 | 0%
